# Several values for one entry are separate records, joined by “and”; a condition that tells them apart may be missing. Equal values may be shown once.
# How the values were obtained:
# [1] = tested on: Rattus norvegicus; assay: Antiinflammatory activity against D-adjuvant arthritis in injected rat paw at the dose of 25 mg/kg by oral administration; type: functional
# [2] = tested on: Rattus norvegicus; assay: Antiinflammatory activity against carrageenan induced rat paw edema (CPE), dosed orally; type: functional
# How it was run: (§1)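 Male Sprague–Dawley rats (150 ± 10 g), five per group. Compound or vehicle given orally in 0.5% methylcellulose 1 h before subplantar injection of 0.1 mL 1% carrageenan in saline into the right hind paw. Paw volume measured by mercury displacement before dosing and 3 h after carrageenan; the difference is the edema volume. ANOVA with Dunnett's t test.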
# [3] = organism: Rattus norvegicus; assay: Antiinflammatory activity in D-adjuvant induced arthritis in rat measured by the change in body weight; type: functional; set-up: concentration or dose not given beside the values
# [4] = tested on: Rattus norvegicus; assay: Antiinflammatory activity against D-adjuvant arthritis in uninjected rat paw at the dose of 25 mg/kg by oral administration; type: functional
# [5] = tested on: Rattus norvegicus; assay: Antiinflammatory activity against D-adjuvant arthritis in uninjected rat paw at the dose of 200 mg/kg by oral administration; type: functional
# [6] = tested on: Rattus norvegicus; assay: Antiinflammatory activity against D-adjuvant arthritis in injected rat paw at the dose of 200 mg/kg by oral administration; type: functional
# [7] = tested on: Rattus norvegicus; assay: Antiinflammatory activity dosed orally against D-adjuvant arthritis in rat.; type: functional
# [8] = tested on: Rattus norvegicus; assay: Antiinflammatory activity against D-adjuvant arthritis in uninjected rat paw at the dose of 50 mg/kg by oral administration; type: functional
# How it was run: (§2)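 Rat developing adjuvant arthritis screen with oral dosing on a prophylactic protocol. Percent change in body weight versus untreated animals was recorded as a preliminary toxicity sign. Significance was assessed against controls by two-tailed Student's t test, p < 0.05.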
# [9] = tested on: Rattus norvegicus; assay: Antiinflammatory activity against D-adjuvant arthritis in injected rat paw at the dose of 50 mg/kg by oral administration; type: functional
# [10] = tested on: Rattus norvegicus; assay: Antiinflammatory activity dosed orally against carrageenan induced rat paw edema(CPE); type: functional; how it was run: as §1
# [11] = tested on: Rattus norvegicus; assay: Antiinflammatory activity against D-adjuvant arthritis in injected rat paw at the dose of 100 mg/kg by oral administration; type: functional
# [12] = tested on: Rattus norvegicus; assay: Antiinflammatory activity against D-adjuvant arthritis in uninjected rat paw at the dose of 100 mg/kg by oral administration; type: functional
# [13] = tested on: Rattus norvegicus; assay: Antiinflammatory activity dosed orally against D-adjuvant arthritis in uninjected rat paw at 100 mg/Kg; type: functional; settings: po
# [14] = tested on: Rattus norvegicus; assay: Antiinflammatory activity dosed orally against D-adjuvant arthritis in injected rat paw at 50 mgKg; type: functional
# [15] = tested on: Rattus norvegicus; assay: Antiinflammatory activity dosed orally against D-adjuvant arthritis in injected rat paw at 100 mg/Kg; type: functional; settings: po
# [16] = tested on: Mus musculus; assay: Percent suppression of plaque forming cells in spleen cell suspension at a dose of 125 mg/kg, po. in AKR mice; type: functional
# [17] = tested on: Rattus norvegicus; assay: Antiinflammatory activity against D-adjuvant arthritis in uninjected rat paw at the dose of 10 mg/kg by oral administration; type: functional
# [18] = tested on: Rattus norvegicus; assay: Antiinflammatory activity against D-adjuvant arthritis in injected rat paw at the dose of 10 mg/kg by oral administration; type: functional
# [19] = tested on: Mus musculus; assay: Percent suppression of plaque forming cells in spleen cell suspension at a dose of 200 mg/kg, po. in AKR mice, p<0.05; type: functional
# [20] = tested on: Rattus norvegicus; assay: Antiinflammatory activity dosed orally against D-adjuvant arthritis in uninjected rat paw at 50 mg/kg; type: functional; settings: route oral
# [21] = tested on: Mus musculus; assay: Percent suppression of plaque forming cells in spleen cell suspension at a dose of 100 mg/kg, po. in AKR mice, p<0.05; type: functional
# [22] = tested on: Mus musculus; assay: Percent suppression of plaque forming cells in spleen cell suspension at a dose of 50 mg/kg, po. in AKR mice, p<0.05; type: functional
# [23] = tested on: Rattus norvegicus; assay: Antiinflammatory activity dosed orally against carrageenan induced rat paw edema(CPE).value in the parentheses is the dose(mg/kg).; type: functional; how it was run: as §1
# [24] = tested on: Rattus norvegicus; assay: Antiinflammatory activity dosed orally against D-adjuvant arthritis in rat measured by the change in the weight of the body; type: functional
# [25] = tested on: Rattus norvegicus; assay: Antiinflammatory activity against D-adjuvant arthritis in injected rat paw at the dose of 1.0 mg/kg by oral administration; type: functional; how it was run: as §2
# [26] = tested on: Rattus norvegicus; assay: Antiinflammatory activity against D-adjuvant arthritis in injected rat paw at the dose of 2.5 mg/kg by oral administration; type: functional
# How it was run: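 Rats dosed orally in a developing adjuvant arthritis screen; swelling of the adjuvant-injected paw scored against untreated arthritic controls. Significance by two-tailed Student's t test, p < 0.05. Percent change in body weight versus untreated animals recorded as a preliminary toxicity indication.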
# [27] = tested on: Rattus norvegicus; assay: Antiinflammatory activity against D-adjuvant arthritis in uninjected rat paw at the dose of 1.0 mg/kg by oral administration; settings: read-out: Inhibition
# [28] = tested on: Rattus norvegicus; assay: Antiinflammatory activity against D-adjuvant arthritis in uninjected rat paw at the dose of 5 mg/kg by oral administration; type: functional
# [29] = tested on: Rattus norvegicus; assay: Antiinflammatory activity against D-adjuvant arthritis in injected rat paw at the dose of 5 mg/kg by oral administration; type: functional
Structure (SMILES),Inhibition [2],Activity [3],inhibition in vivo at 50 mg/kg [8],inhibition in vivo at 50 mg/kg [9],other results
CCNCC(=O)Nc1nc2cc3nc(NC(=O)CNCC)sc3cc2s1.Cl.Cl,21%,-28%,–,–,inhibition in vivo at 25 mg/kg [1]: 79%; inhibition in vivo at 25 mg/kg [4]: 100%
N#Cc1c2sc(N)nc2c(Cl)c2nc(N)sc12,7%,3%,–,–,inhibition in vivo at 200 mg/kg [5]: 37%; inhibition in vivo at 200 mg/kg [6]: 47%
Nc1nc2c(Cl)c3nc(N)sc3c(C(F)(F)F)c2s1,13%,3%,–,–,inhibition in vivo at 200 mg/kg [5]: 12%; inhibition in vivo at 200 mg/kg [6]: 0%
CCN(CC)CCC(=O)Nc1nc2cc3nc(NC(=O)CCN(CC)CC)sc3cc2s1,–,–,48%,29%,Body weight change [7]: -5%; Inhibition [10]: 16%
CCN(CC)CC(=O)Nc1nc2c(cc(Cl)c3nc(NC(=O)CN(CC)CC)sc32)s1,35%,-58%,–,–,inhibition in vivo at 100 mg/kg [11]: 0%; inhibition in vivo at 100 mg/kg [12]: 62%
O=C(O)CNc1nc2cc3nc(NCC(=O)O)sc3cc2s1,2%,-25%,–,–,inhibition in vivo at 200 mg/kg [5]: 2%; inhibition in vivo at 200 mg/kg [6]: 0%
CN(CC(=O)Nc1nc2cc3nc(NC(=O)CN(C)C4CCCCC4)sc3cc2s1)C1CCCCC1.Cl.Cl,6%,-4%,–,–,inhibition in vivo at 100 mg/kg [11]: 32%; inhibition in vivo at 100 mg/kg [12]: 27%
CCN(CC)CCOc1ccc2c(c1)C(=O)c1cc(OCCN(CC)CC)ccc1-2 [TILORONE],0%,10%,–,–,inhibition in vivo at 100 mg/kg [13]: 45%; Inhibition [14]: 53%; inhibition in vivo at 100 mg/kg [15]: 59%; Activity [16]: 28%
Nc1nc2c(Br)c3nc(N)sc3cc2s1,33%,10%,–,–,inhibition in vivo at 200 mg/kg [5]: 37%; inhibition in vivo at 200 mg/kg [6]: 47%
CCN(CC)CCNc1nc2cc3nc(NCCN(CC)CC)sc3cc2s1,14%,3%,–,–,inhibition in vivo at 100 mg/kg [11]: 33%; inhibition in vivo at 100 mg/kg [12]: 0%
CCN(CC)CC(=O)Nc1nc2c(Cl)c3nc(NC(=O)CN(CC)CC)sc3c(Cl)c2s1,19%,-33%,–,–,inhibition in vivo at 10 mg/kg [17]: 71%; inhibition in vivo at 10 mg/kg [18]: 30%
CC1CCCN(CC(=O)Nc2nc3cc4nc(NC(=O)CN5CCCC(C)C5)sc4cc3s2)C1 (centres undefined),19%,6%,–,–,inhibition in vivo at 200 mg/kg [5]: 63%; inhibition in vivo at 200 mg/kg [6]: 34%
Nc1nc2cc3sc(N)nc3cc2s1,4%,-30%,–,–,inhibition in vivo at 10 mg/kg [17]: 100%; inhibition in vivo at 10 mg/kg [18]: 88%
CCC1CCCCN1CC(=O)Nc1nc2cc3nc(NC(=O)CN4CCCCC4CC)sc3cc2s1 (centres undefined),12%,-1%,–,–,inhibition in vivo at 200 mg/kg [5]: 65%; inhibition in vivo at 200 mg/kg [6]: 34%
Cl.Cl.O=C(CN1CCCCC1)Nc1nc2cc3nc(NC(=O)CN4CCCCC4)sc3cc2s1,0.8%,-6%,–,–,inhibition in vivo at 200 mg/kg [5]: 79%; inhibition in vivo at 200 mg/kg [6]: 56%
CCN(CC)CC(=O)Nc1nc2cc3nc(NC(=O)CN(CC)CC)sc3cc2s1,9%,–,98%,76%,Activity [19]: 83%; inhibition in vivo at 50 mg/kg [20]: 98%; Activity [21]: 82%; Activity [22]: 67%

Structure (SMILES),Inhibition [2],Activity [3],inhibition in vivo at 50 mg/kg [8],inhibition in vivo at 50 mg/kg [9],other results
CCN(CC)CC(=O)Nc1nc2cc3nc(NC(=O)CCl)sc3cc2s1,–,–,0%,38%,Body weight change [7]: -16%; Inhibition [10]: 25%
O=C(CN1CCSCC1)Nc1nc2cc3nc(NC(=O)CN4CCSCC4)sc3cc2s1,7%,6%,–,–,inhibition in vivo at 200 mg/kg [5]: 43%; inhibition in vivo at 200 mg/kg [6]: 0%
CC1CCC(NCC(=O)Nc2nc3cc4nc(NC(=O)CNC5CCC(C)CC5)sc4cc3s2)CC1 (centres undefined),–,-4%,54%,21%,Inhibition [23]: 3%
O=P1(N(CCCl)CCCl)NCCCO1 (centres undefined) [CYCLOPHOSPHAMIDE ANHYDROUS],–,–,–,–,inhibition in vivo at 25 mg/kg [1]: 86%; Body weight change [7]: -19%; Inhibition [10]: 18%; inhibition in vivo at 25 mg/kg [4]: 100%
CCN(CC)C(C)C(=O)Nc1nc2cc3nc(NC(=O)C(C)N(CC)CC)sc3cc2s1.Cl.Cl (centres undefined),–,–,0%,0%,Activity [24]: -19%; Inhibition [10]: 0%
Nc1nc2cc3nc(N)sc3cc2s1,60%,-20%,–,–,inhibition in vivo at 100 mg/kg [11]: 79%; inhibition in vivo at 100 mg/kg [12]: 92%
COc1ccc2c(c1)c(CC(=O)O)c(C)n2C(=O)c1ccc(Cl)cc1 [INDOMETHACIN],–,–,–,–,inhibition in vivo at 1 mg/kg [25]: 61%; Body weight change [7]: 18% and 28%; inhibition in vivo at 2.5 mg/kg [26]: 71%; Inhibition [10]: 63% and 34%; inhibition in vivo at 1 mg/kg [27]: 69%
O=C(CN1CCN(c2ccc(F)cc2)CC1)Nc1nc2cc3nc(NC(=O)CN4CCN(c5ccc(F)cc5)CC4)sc3cc2s1,11%,12%,79%,41%,–
CCNC(=O)Nc1nc2cc3nc(NC(=O)NCC)sc3cc2s1,6%,-1%,15%,0%,–
CNc1nc2cc3nc(NC)sc3cc2s1.Cl.Cl,24%,-30%,–,–,inhibition in vivo at 25 mg/kg [1]: 71%; inhibition in vivo at 25 mg/kg [4]: 100%
CCN(CC)CC(=O)Nc1nc2cc3nc(NC(=O)CN4CCCCC4)sc3cc2s1,20%,-14%,58%,50%,–
CCN(CC)CC(=O)Nc1nc2cc3sc(NC(=O)CN(CC)CC)nc3cc2s1.Cl.Cl,9%,-33%,–,–,inhibition in vivo at 5 mg/kg [28]: 0%; inhibition in vivo at 5 mg/kg [29]: 11%
O=C(CN1CCCC1)Nc1nc2cc3nc(NC(=O)CN4CCCC4)sc3cc2s1,17%,-21%,21%,18%,–
CCCN(CCC)CC(=O)Nc1nc2cc3nc(NC(=O)CN(CCC)CCC)sc3cc2s1.Cl.Cl,46%,-11%,47%,29%,–
CCOC(=O)C1CCCCN1CC(=O)Nc1nc2cc3nc(NC(=O)CN4CCCCC4C(=O)OCC)sc3cc2s1 (centres undefined),20%,-16%,0%,6%,–
CCN(CC)CC(=O)Nc1nc2c(C(F)(F)F)c3nc(NC(=O)CN(CC)CC)sc3c(Cl)c2s1.Cl.Cl,18%,-22%,–,–,inhibition in vivo at 25 mg/kg [1]: 57%; inhibition in vivo at 25 mg/kg [4]: 100%

# Reference: ChEMBL document CHEMBL1125290, “Bis basic substituted diaminobenzobisthiazoles as potential antiarthritic agents” (1992)
